Test results: ChEMBL document CHEMBL3769310, “Scouting new sigma receptor ligands: Synthesis, pharmacological evaluation and molecular modeling of 1,3-dioxolane-based structures and derivatives” (Eur J Med Chem, 2016)
The source made the active and inactive calls.

Biological target: Sigma non-opioid intracellular receptor 1 (Cavia porcellus, UniProt Q60492)
Assay: Displacement of [3H]-(+)-pentazocine from sigma-1 receptor in guinea pig brain membranes after 150 mins by liquid scintillation counting method
Assay type: cell membranes, Membrane

Chain of Sigma non-opioid intracellular receptor 1 (Q60492 whole entry): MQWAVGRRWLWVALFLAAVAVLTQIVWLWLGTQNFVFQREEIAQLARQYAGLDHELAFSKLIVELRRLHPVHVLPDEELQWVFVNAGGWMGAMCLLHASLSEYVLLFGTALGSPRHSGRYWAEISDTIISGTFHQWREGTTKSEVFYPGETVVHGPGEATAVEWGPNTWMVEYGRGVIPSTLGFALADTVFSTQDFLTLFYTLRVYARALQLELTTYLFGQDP

Row | Compound | Ki
1 | OCC(CN1CCC(Cc2ccccc2)CC1)OC(c1ccccc1)c1ccccc1 (stereo not given) | 200 nM
2 | O[C@@H]1[C@@H](CN2CCN(Cc3ccccc3)CC2)CCC1(c1ccccc1)c1ccccc1 (relative stereo) | 38 nM
3 | c1ccc(CN2CCN(C[C@H]3CO[C@@](c4ccccc4)(C4CCCCC4)O3)CC2)cc1 (relative stereo) | 1.07 nM
4 | c1ccc(CC2CCN(C[C@H]3CO[C@@](c4ccccc4)(C4CCCCC4)O3)CC2)cc1 | 56.2 nM
5 | O[C@H]1[C@@H](CN2CCC(Cc3ccccc3)CC2)CCC1(c1ccccc1)c1ccccc1 (relative stereo) | 282 nM
6 | c1ccc(CC2CCN(CC3COC(C4CCCCC4)(C4CCCCC4)O3)CC2)cc1 (stereo not given) | 209 nM
7 | c1ccc(CC2CCN(CC3CCC(c4ccccc4)(c4ccccc4)O3)CC2)cc1 (stereo not given) | 174 nM
8 | c1ccc(CN2CCN(CC3CSC(c4ccccc4)(c4ccccc4)S3)CC2)cc1 (stereo not given) | 302 nM
9 | c1ccc(CC2CCN(CC3COC(c4ccccc4)(c4ccccc4)O3)CC2)cc1 (stereo not given) | 2.19 nM
10 | c1ccc(CC2CCN(CCOC(c3ccccc3)c3ccccc3)CC2)cc1 | 56.2 nM
11 | c1ccc(CC2CCN(C[C@@H]3CO[C@@](c4ccccc4)(C4CCCCC4)O3)CC2)cc1 (relative stereo) | 52.5 nM
12 | O=C1C(CN2CCC(Cc3ccccc3)CC2)CCC1(c1ccccc1)c1ccccc1 (stereo not given) | 1120 nM
13 | c1ccc(CN2CCN(CC3COC4(CCCCC4)O3)CC2)cc1 (stereo not given) | 0.741 nM
14 | O[C@H]1[C@@H](CN2CCN(Cc3ccccc3)CC2)CCC1(c1ccccc1)c1ccccc1 (relative stereo) | 35.5 nM

Biological target: not listed separately
Assay: Displacement of [3H]DTG from sigma-2 receptor in guinea pig brain membranes after 120 mins by liquid scintillation counting method
Assay type: cell membranes, Cavia porcellus, Membrane
Procedure, shortened: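 Nonspecific with 5 µM DTG. Stopped with ice-cold 10 mM Tris pH 8.0, filtered on PEI-soaked GF/B, scintillation counted. Ki from duplicates, three experiments.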

Row | Compound | pKi
15 | OCC(CN1CCC(Cc2ccccc2)CC1)OC(c1ccccc1)c1ccccc1 (stereo not given) | 6.56
16 | O[C@@H]1[C@@H](CN2CCN(Cc3ccccc3)CC2)CCC1(c1ccccc1)c1ccccc1 (relative stereo) | 7
17 | c1ccc(CN2CCN(C[C@H]3CO[C@@](c4ccccc4)(C4CCCCC4)O3)CC2)cc1 (relative stereo) | 7.79
18 | c1ccc(CC2CCN(C[C@H]3CO[C@@](c4ccccc4)(C4CCCCC4)O3)CC2)cc1 | 6.43
19 | O[C@H]1[C@@H](CN2CCC(Cc3ccccc3)CC2)CCC1(c1ccccc1)c1ccccc1 (relative stereo) | 5.66
20 | c1ccc(CC2CCN(CC3COC(C4CCCCC4)(C4CCCCC4)O3)CC2)cc1 (stereo not given) | < 6
21 | c1ccc(CC2CCN(CC3CCC(c4ccccc4)(c4ccccc4)O3)CC2)cc1 (stereo not given) | 6.69
22 | c1ccc(CN2CCN(CC3CSC(c4ccccc4)(c4ccccc4)S3)CC2)cc1 (stereo not given) | 5.64
23 | c1ccc(CC2CCN(CC3COC(c4ccccc4)(c4ccccc4)O3)CC2)cc1 (stereo not given) | 8.2
24 | c1ccc(CC2CCN(CCOC(c3ccccc3)c3ccccc3)CC2)cc1 | 6.77
25 | c1ccc(CC2CCN(C[C@@H]3CO[C@@](c4ccccc4)(C4CCCCC4)O3)CC2)cc1 (relative stereo) | 6.84
26 | O=C1C(CN2CCC(Cc3ccccc3)CC2)CCC1(c1ccccc1)c1ccccc1 (stereo not given) | 5.66
27 | c1ccc(CN2CCN(CC3COC4(CCCCC4)O3)CC2)cc1 (stereo not given) | 7.46
28 | O[C@H]1[C@@H](CN2CCN(Cc3ccccc3)CC2)CCC1(c1ccccc1)c1ccccc1 (relative stereo) | 6.62

Biological target: T1, 5-hydroxytryptamine receptor 1A (Homo sapiens, UniProt P08908)
T1 sequence (P08908 whole entry): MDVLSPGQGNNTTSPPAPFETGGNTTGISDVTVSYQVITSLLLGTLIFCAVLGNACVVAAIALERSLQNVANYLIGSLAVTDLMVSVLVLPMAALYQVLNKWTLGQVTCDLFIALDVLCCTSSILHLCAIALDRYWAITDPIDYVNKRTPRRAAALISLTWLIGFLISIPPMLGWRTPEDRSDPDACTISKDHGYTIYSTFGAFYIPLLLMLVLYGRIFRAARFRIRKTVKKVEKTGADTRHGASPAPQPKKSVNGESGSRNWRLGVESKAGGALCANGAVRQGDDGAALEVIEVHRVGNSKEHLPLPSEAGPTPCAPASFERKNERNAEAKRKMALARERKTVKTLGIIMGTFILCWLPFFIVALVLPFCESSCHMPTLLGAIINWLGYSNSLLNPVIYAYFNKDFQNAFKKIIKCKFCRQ
Assay: Displacement of [3H]8-OH-DPAT from human 5-HT1A expressed in human HeLa cells after 30 mins
Assay type: cell-based

Row | Compound | Ki
29 | OCC(CN1CCC(Cc2ccccc2)CC1)OC(c1ccccc1)c1ccccc1 (stereo not given) | 417 nM
30 | O[C@@H]1[C@@H](CN2CCN(Cc3ccccc3)CC2)CCC1(c1ccccc1)c1ccccc1 (relative stereo) | 126 nM
31 | c1ccc(CN2CCN(C[C@H]3CO[C@@](c4ccccc4)(C4CCCCC4)O3)CC2)cc1 (relative stereo) | > 1000 nM
32 | c1ccc(CC2CCN(C[C@H]3CO[C@@](c4ccccc4)(C4CCCCC4)O3)CC2)cc1 | > 1000 nM
33 | O[C@H]1[C@@H](CN2CCC(Cc3ccccc3)CC2)CCC1(c1ccccc1)c1ccccc1 (relative stereo) | 7.59 nM
34 | c1ccc(CC2CCN(CC3COC(C4CCCCC4)(C4CCCCC4)O3)CC2)cc1 (stereo not given) | > 1000 nM
35 | c1ccc(CC2CCN(CC3CCC(c4ccccc4)(c4ccccc4)O3)CC2)cc1 (stereo not given) | > 1000 nM
36 | c1ccc(CN2CCN(CC3CSC(c4ccccc4)(c4ccccc4)S3)CC2)cc1 (stereo not given) | > 1000 nM
37 | c1ccc(CC2CCN(CC3COC(c4ccccc4)(c4ccccc4)O3)CC2)cc1 (stereo not given) | 550 nM
38 | c1ccc(CC2CCN(CCOC(c3ccccc3)c3ccccc3)CC2)cc1 | > 1000 nM
39 | c1ccc(CC2CCN(C[C@@H]3CO[C@@](c4ccccc4)(C4CCCCC4)O3)CC2)cc1 (relative stereo) | > 1000 nM
40 | O=C1C(CN2CCC(Cc3ccccc3)CC2)CCC1(c1ccccc1)c1ccccc1 (stereo not given) | > 1000 nM
41 | c1ccc(CN2CCN(CC3COC4(CCCCC4)O3)CC2)cc1 (stereo not given) | > 1000 nM
42 | O[C@H]1[C@@H](CN2CCN(Cc3ccccc3)CC2)CCC1(c1ccccc1)c1ccccc1 (relative stereo) | 7.24 nM

Species on record: Cavia porcellus
Assay: Selectivity ratio of Ki for sigma-1 receptor in guinea pig brain membranes to Ki for sigma-2 receptor in guinea pig brain membranes
Assay type: cell membranes

Row | Compound | Ratio Ki
43 | OCC(CN1CCC(Cc2ccccc2)CC1)OC(c1ccccc1)c1ccccc1 (stereo not given) | 1
44 | O[C@@H]1[C@@H](CN2CCN(Cc3ccccc3)CC2)CCC1(c1ccccc1)c1ccccc1 (relative stereo) | 3
45 | c1ccc(CN2CCN(C[C@H]3CO[C@@](c4ccccc4)(C4CCCCC4)O3)CC2)cc1 (relative stereo) | 15
46 | c1ccc(CC2CCN(C[C@H]3CO[C@@](c4ccccc4)(C4CCCCC4)O3)CC2)cc1 | 7
47 | O[C@H]1[C@@H](CN2CCC(Cc3ccccc3)CC2)CCC1(c1ccccc1)c1ccccc1 (relative stereo) | 8
48 | c1ccc(CC2CCN(CC3COC(C4CCCCC4)(C4CCCCC4)O3)CC2)cc1 (stereo not given) | > 5
49 | c1ccc(CC2CCN(CC3CCC(c4ccccc4)(c4ccccc4)O3)CC2)cc1 (stereo not given) | 1
50 | c1ccc(CN2CCN(CC3CSC(c4ccccc4)(c4ccccc4)S3)CC2)cc1 (stereo not given) | 8
51 | c1ccc(CC2CCN(CC3COC(c4ccccc4)(c4ccccc4)O3)CC2)cc1 (stereo not given) | 3
52 | c1ccc(CC2CCN(CCOC(c3ccccc3)c3ccccc3)CC2)cc1 | 3
53 | c1ccc(CC2CCN(C[C@@H]3CO[C@@](c4ccccc4)(C4CCCCC4)O3)CC2)cc1 (relative stereo) | 3
54 | O=C1C(CN2CCC(Cc3ccccc3)CC2)CCC1(c1ccccc1)c1ccccc1 (stereo not given) | 2
55 | c1ccc(CN2CCN(CC3COC4(CCCCC4)O3)CC2)cc1 (stereo not given) | 47
56 | O[C@H]1[C@@H](CN2CCN(Cc3ccccc3)CC2)CCC1(c1ccccc1)c1ccccc1 (relative stereo) | 6.8

Tested on: HeLa
Assay: Selectivity ratio of Ki for sigma-1 receptor in guinea pig brain membranes to Ki for human 5-HT1A expressed in human HeLa cells
Assay type: cell-based

Row | Compound | Ratio Ki
57 | OCC(CN1CCC(Cc2ccccc2)CC1)OC(c1ccccc1)c1ccccc1 (stereo not given) | 2.5
58 | O[C@@H]1[C@@H](CN2CCN(Cc3ccccc3)CC2)CCC1(c1ccccc1)c1ccccc1 (relative stereo) | 3
59 | c1ccc(CN2CCN(C[C@H]3CO[C@@](c4ccccc4)(C4CCCCC4)O3)CC2)cc1 (relative stereo) | > 933
60 | c1ccc(CC2CCN(C[C@H]3CO[C@@](c4ccccc4)(C4CCCCC4)O3)CC2)cc1 | > 18
61 | O[C@H]1[C@@H](CN2CCC(Cc3ccccc3)CC2)CCC1(c1ccccc1)c1ccccc1 (relative stereo) | 0.02
62 | c1ccc(CC2CCN(CC3COC(C4CCCCC4)(C4CCCCC4)O3)CC2)cc1 (stereo not given) | > 5
63 | c1ccc(CC2CCN(CC3CCC(c4ccccc4)(c4ccccc4)O3)CC2)cc1 (stereo not given) | > 6
64 | c1ccc(CN2CCN(CC3CSC(c4ccccc4)(c4ccccc4)S3)CC2)cc1 (stereo not given) | > 3
65 | c1ccc(CC2CCN(CC3COC(c4ccccc4)(c4ccccc4)O3)CC2)cc1 (stereo not given) | 251
66 | c1ccc(CC2CCN(CCOC(c3ccccc3)c3ccccc3)CC2)cc1 | > 18
67 | c1ccc(CC2CCN(C[C@@H]3CO[C@@](c4ccccc4)(C4CCCCC4)O3)CC2)cc1 (relative stereo) | > 19
68 | O=C1C(CN2CCC(Cc3ccccc3)CC2)CCC1(c1ccccc1)c1ccccc1 (stereo not given) | 1
69 | c1ccc(CN2CCN(CC3COC4(CCCCC4)O3)CC2)cc1 (stereo not given) | > 1350
70 | O[C@H]1[C@@H](CN2CCN(Cc3ccccc3)CC2)CCC1(c1ccccc1)c1ccccc1 (relative stereo) | 0.2

Tested on: HeLa
Assay: Selectivity ratio of Ki for sigma-2 receptor in guinea pig brain membranes to Ki for human 5-HT1A expressed in human HeLa cells
Assay type: cell-based

Row | Compound | Ratio Ki
71 | OCC(CN1CCC(Cc2ccccc2)CC1)OC(c1ccccc1)c1ccccc1 (stereo not given) | 2.5
72 | O[C@@H]1[C@@H](CN2CCN(Cc3ccccc3)CC2)CCC1(c1ccccc1)c1ccccc1 (relative stereo) | 3
73 | c1ccc(CN2CCN(C[C@H]3CO[C@@](c4ccccc4)(C4CCCCC4)O3)CC2)cc1 (relative stereo) | > 933
74 | c1ccc(CC2CCN(C[C@H]3CO[C@@](c4ccccc4)(C4CCCCC4)O3)CC2)cc1 | > 18
75 | O[C@H]1[C@@H](CN2CCC(Cc3ccccc3)CC2)CCC1(c1ccccc1)c1ccccc1 (relative stereo) | 0.02
76 | c1ccc(CC2CCN(CC3COC(C4CCCCC4)(C4CCCCC4)O3)CC2)cc1 (stereo not given) | > 5
77 | c1ccc(CC2CCN(CC3CCC(c4ccccc4)(c4ccccc4)O3)CC2)cc1 (stereo not given) | > 6
78 | c1ccc(CN2CCN(CC3CSC(c4ccccc4)(c4ccccc4)S3)CC2)cc1 (stereo not given) | > 3
79 | c1ccc(CC2CCN(CC3COC(c4ccccc4)(c4ccccc4)O3)CC2)cc1 (stereo not given) | 251
80 | c1ccc(CC2CCN(CCOC(c3ccccc3)c3ccccc3)CC2)cc1 | > 18
81 | c1ccc(CC2CCN(C[C@@H]3CO[C@@](c4ccccc4)(C4CCCCC4)O3)CC2)cc1 (relative stereo) | > 19
82 | O=C1C(CN2CCC(Cc3ccccc3)CC2)CCC1(c1ccccc1)c1ccccc1 (stereo not given) | 1
83 | c1ccc(CN2CCN(CC3COC4(CCCCC4)O3)CC2)cc1 (stereo not given) | > 1350
84 | O[C@H]1[C@@H](CN2CCN(Cc3ccccc3)CC2)CCC1(c1ccccc1)c1ccccc1 (relative stereo) | 0.2

Tested on: Rattus norvegicus
Assay: Analgesic activity in Sprague-Dawley rat assessed as withdrawal latency at 1 mg/kg, sc measured after 30 to 120 mins by tail flick test
Assay type: functional, organism-based
Procedure, shortened: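 Male Sprague-Dawley rats, 180–200 g, 8–10 per group, dosed s.c. Radiant heat tail-flick with I.R. source on lower third of tail at 25 ± 1 °C. Basal latency 3–4 s, taken as mean of three readings at 5 min intervals. Cut-off 10 s. Latencies read at 30, 45, 60, 90 and 120 min after injection; saline group as control. Blinded observers; mean ± SE, two-way ANOVA then t test.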

Row | Compound | Activity
85 | c1ccc(CN2CCN(CC3COC4(CCCCC4)O3)CC2)cc1 (stereo not given) | inactive
